ChEMBL document CHEMBL1158426, “Semisynthesis and pharmacological activities of Tetrac analogs: angiogenesis modulators” (Bioorg Med Chem Lett, 2009)

How the values were obtained:
Gallus gallus = species on record: Gallus gallus; experiment: Antiangiogenic activity in chicken embryo chorioallantoic membrane model assessed as inhibition of FGF-induced angiogenesis at 1 uM treated 1 hr after FGF challenge measured after 48 hrs relative to control; type: functional, tissue-based
Summary of the method: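 Live chick chorioallantoic membrane was exposed to FGF with or without test agent, with PBS as a control. New vessel formation was scored as branch points and reported as mean ± SEM, n = 8. Percent inhibition was calculated against the FGF control.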

Mus musculus = species on record: Mus musculus; experiment: Antiangiogenic activity in […] mouse assessed as inhibition of FGF-induced angiogenesis at 10 ug/Matrigel plug measured after 15 days of Matrigel injection using […] reagent staining by ELISA; type: functional; details: in the assay text read “after 14 days” for “after 15 days”
Summary of the method: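 Mice housed 4 per cage at 20–24 °C, 60–70% humidity, 12 h light/dark, food and water ad libitum, with 5 days' acclimation. Matrigel thawed overnight at 4 °C, kept on ice, injected subcutaneously with FGF. Dissected plugs were stripped of peritoneum, homogenized in ddH₂O for 5–10 min, and spun at 4000 rpm for 10 min. Supernatant was mixed with Drabkin's reagent for 15–30 min at room temperature for hemoglobin measurement.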

[1] = Dissociation constant, pKa of the compound; type: physicochemical

SMILES | inhibition (Gallus gallus) | inhibition (INH) (Mus musculus) | pKa [1]
CC(C)[Si](OC(=O)Cc1cc(I)c(Oc2cc(I)c(O)c(I)c2)c(I)c1)(C(C)C)C(C)C | 75% | 104% | 
O=C(O)Cc1cc(I)c(Oc2cc(I)c(O)c(I)c2)c(I)c1 [TETRAC] | 85% | 90% | 4.3
CC(C)(C)OC(=O)Cc1cc(I)c(Oc2cc(I)c(O)c(I)c2)c(I)c1 | 88% | 95% | 
O=C(O)Cc1cc(I)c(Oc2cc(I)c(OCC3CO3)c(I)c2)c(I)c1 (configuration not stated) | 62% | 100% | 
CC(C)[Si](OC(=O)Cc1cc(I)c(Oc2cc(I)c(OCC3CO3)c(I)c2)c(I)c1)(C(C)C)C(C)C (configuration not stated) | 96% | 100% | 
O=C(Cc1cc(I)c(Oc2cc(I)c(O)c(I)c2)c(I)c1)N1CCCCC1 | 15% | 104% | 
O=C(Cc1cc(I)c(Oc2cc(I)c(OCC3CO3)c(I)c2)c(I)c1)N1CCCCC1 (configuration not stated) | 44% | 80% | 
O=C(Cc1cc(I)c(Oc2cc(I)c(OCC3CO3)c(I)c2)c(I)c1)OCC1CO1 (configuration not stated) | 31% | 100% | 
